Laboratory results published in PMC3770188 (ACS medicinal chemistry letters, 2013).
Where two headings read alike, the source gives them in different places.

How the values were obtained:
spermatogenesis in mice [1] = conditions: oral, low levels; cited from earlier work
RARγ = biological target: T1, RARγ (Homo sapiens, UniProt P13631); assay: Transactivation competition assay; format: cell-based; conditions: HeLa cells, 10^−7M ATRA, increasing concentrations of retinoid, 24 hours
T1 sequence (P13631 1-454): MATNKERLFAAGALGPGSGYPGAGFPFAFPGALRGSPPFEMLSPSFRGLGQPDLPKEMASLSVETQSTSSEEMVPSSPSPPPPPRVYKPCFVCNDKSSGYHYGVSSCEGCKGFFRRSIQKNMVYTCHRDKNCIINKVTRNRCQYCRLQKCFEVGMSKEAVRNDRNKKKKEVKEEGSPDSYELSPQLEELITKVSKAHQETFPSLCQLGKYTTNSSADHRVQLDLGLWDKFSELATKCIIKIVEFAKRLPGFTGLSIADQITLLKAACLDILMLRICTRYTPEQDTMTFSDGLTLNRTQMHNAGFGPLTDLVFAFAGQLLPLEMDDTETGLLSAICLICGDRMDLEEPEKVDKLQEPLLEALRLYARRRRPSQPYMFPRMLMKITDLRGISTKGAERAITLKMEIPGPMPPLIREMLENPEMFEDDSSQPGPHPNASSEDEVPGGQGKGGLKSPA
Procedure, shortened: (§1)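 HeLa cells were cotransfected with receptor/CAT reporter constructs plus a constant β-galactosidase plasmid as internal control. Cells were incubated with submaximal ATRA (10–7 M) plus increasing concentrations of test compound, and CAT expression was measured after 24 h. Dilution medium without retinoid served as vehicle control and ATRA as positive control.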

RARs [2] = conditions: concomitantly transfected RARs; cited from earlier work
spermatogenesis in mice [3] = assay: Oral administration, effect on spermatogenesis in mice; format: in vivo, CD1 mice; conditions: for Morphology of caudal epididymides: oral 10 mg/kg for 7 days; for Morphology of caudal epididymides / Epididymal sperm motility: 1-month post-treatment; for Testicular weight compared with control: oral 2 and 10 mg/kg for 7 days, mean±SD of five mice; for Effect on spermatogenesis (testis morphology): oral 2.0 and 10 mg/kg for 7 days, one-month after dosing; for Epididymal sperm motility: oral, 7 days
Procedure, shortened: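 Male CD1 mice received test compound by oral gavage daily at 2 or 10 mg/kg for 7 days; controls got vehicle alone for 7 days. Body weight was monitored throughout. One month post-treatment, testes were collected and weighed (mean ± SD, five mice per regimen; […] Student's t-test vs age-matched controls). Testes and epididymides were sectioned for histology with tubule staging.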

spermatogenesis in mice [4] = assay: IV and IP administration, effect on spermatogenesis in mice; format: in vivo, CD1 mice
Procedure, shortened: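 Male CD1 mice dosed daily with test compound at 10 mg/kg by IV (for 3, 6 or 7 days; n = 2 for 6 and 7 days) or IP (7 days), against vehicle-only controls. Testes taken […] were sectioned and examined histologically for spermatid alignment and release in tubules. Reversibility was assessed by testis histology 4 weeks post-treatment.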

RARβ = biological target: T2, RARβ (Homo sapiens, UniProt P10826); assay: Transactivation competition assay; format: cell-based; conditions: HeLa cells, 10^−7M ATRA, increasing concentrations of retinoid, 24 hours
T2 sequence (P10826 1-455): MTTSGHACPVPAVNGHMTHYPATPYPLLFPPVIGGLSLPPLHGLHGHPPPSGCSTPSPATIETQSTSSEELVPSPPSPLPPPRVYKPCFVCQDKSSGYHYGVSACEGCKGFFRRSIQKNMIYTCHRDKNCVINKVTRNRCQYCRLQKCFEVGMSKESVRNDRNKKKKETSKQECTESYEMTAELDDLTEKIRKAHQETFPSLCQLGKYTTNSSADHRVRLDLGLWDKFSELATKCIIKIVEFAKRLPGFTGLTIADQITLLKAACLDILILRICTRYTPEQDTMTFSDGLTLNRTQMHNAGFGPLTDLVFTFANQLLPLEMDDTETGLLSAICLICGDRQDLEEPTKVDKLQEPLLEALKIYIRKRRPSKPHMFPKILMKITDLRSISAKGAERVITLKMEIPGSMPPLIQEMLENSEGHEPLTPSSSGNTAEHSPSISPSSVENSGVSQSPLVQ
Procedure, shortened: as §1

RARs [5] = assay: Transactivation assay; format: cell-based; conditions: concomitantly transfected RARs

Compound | Effect on spermatogenesis in mice (spermatogenesis in mice [1]) | Side-effects in mice (spermatogenesis in mice [1]) | Competition of ATRA-induced CAT expression, RARγ (RARγ) | Induction of RARE-CAT reporter expression by compound alone (RARs [2]) | Morphology of caudal epididymides (spermatogenesis in mice [3]) | Testicular weight compared with control (spermatogenesis in mice [3]) | Effect on spermatogenesis (testis morphology) (spermatogenesis in mice [3]) | Epididymal sperm motility (spermatogenesis in mice [3]) | Effect on spermatid alignment and sperm release (spermatogenesis in mice [4]; IV 10 mg/kg for 6 and 7 days, one-day post-treatment) | Effect on spermatogenesis 4-weeks post-treatment (reversibility) (spermatogenesis in mice [4]; IV, 4-weeks post-treatment) | Competition of ATRA-induced CAT expression, RARβ (RARβ) | Induction of RARE-CAT reporter expression by compound alone (RARs [5])
CC1(C)CC=C(c2ccccc2)c2cc(/C=C/c3ccc(C(=O)O)cc3)ccc21 [compound 1] | inhibited spermatogenesis | without any observable side-effects |  |  |  |  |  |  |  |  |  | 
Cc1ccc(C2=CCC(C)(C)c3ccc(C(=O)Nc4ccc(C(=O)O)cc4)cc32)cc1 [compound 2] |  |  | minimal activity | did not, by themselves, induce reporter expression | appeared normal | No significant differences | no effect on spermatogenesis | normal motility | Acute disruptive effects | No effect on spermatogenesis | minimal activity | 
CC1(C)CC=C(c2cnc3ccccc3c2)c2cc(C(=O)Nc3ccc(C(=O)O)cc3)ccc21 [compound 3] |  |  | minimal activity |  | appeared normal | No significant differences | no effect on spermatogenesis | normal motility |  |  | minimal activity | did not, by themselves, induce reporter expression
